Compounds with a hit are over-represented: about 1.4% of the library has one in this group of screens.
ASAP1 inh – inhibitors of human ASAP1 ArfGAP activity, primary screen, biochemical, fluorescence polarization | Arf-GAP with SH3 domain, ANK repeat and PH domain-containing protein 1 (Homo sapiens), … | ASAP1-stimulated ARF1 GTP hydrolysis, GDP FP detection | inhibition, % at 16.5 µM | 360,000 compounds, 0.19% hits | AID 624377, 2012; in the data active = inhibition above about 25%;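 also: 0% = vehicle with enzyme and substrate and 100% = no enzyme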
Target sequence (Q9ULH1 325-724 limits assumed): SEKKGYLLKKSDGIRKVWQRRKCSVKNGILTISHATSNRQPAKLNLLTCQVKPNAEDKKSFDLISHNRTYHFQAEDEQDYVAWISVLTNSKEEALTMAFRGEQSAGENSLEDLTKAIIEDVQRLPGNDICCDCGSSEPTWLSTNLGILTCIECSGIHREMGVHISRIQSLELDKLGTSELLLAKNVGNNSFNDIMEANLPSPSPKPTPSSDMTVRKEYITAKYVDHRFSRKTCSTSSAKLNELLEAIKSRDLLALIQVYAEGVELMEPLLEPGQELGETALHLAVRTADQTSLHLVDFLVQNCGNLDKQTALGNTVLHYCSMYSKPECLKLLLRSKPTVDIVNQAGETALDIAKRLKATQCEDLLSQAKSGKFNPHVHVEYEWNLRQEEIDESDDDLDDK
MsrA inhibitor – bovine MsrA enzyme inhibitors, primary screen, biochemical, absorbance, HTS; Methionine sulfoxide reductase A (Bos taurus); purified bovine MsrA, absorbance read-out; inhibition, % at 15.5 µM; 360,000 compounds, 0.75% hits; AID 651718, 2012; in the data active = inhibition above about 4.5%;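 also: 0% = vehicle wells with enzyme and 100% = reference inhibitor wells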
ARFGAP1 inh – inhibitors of rat ARFGAP1 GAP activity, primary screen, biochemical, fluorescence polarization, GDP tracer | AID 651572, 2012 | inhibition, % at 16.5 µM | Arfgap1-stimulated ARF1 GTP hydrolysis, GDP FP detection | 360,000 compounds, 0.26% hits;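 active = inhibition above a per-plate limit, mean inhibition of low control wells plus 3 SD, cut at about 25% in these data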;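 also: 0% = DMSO wells with enzyme and 100% = wells lacking Arfgap1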
Target sequence (Q62848 1-136 limits assumed): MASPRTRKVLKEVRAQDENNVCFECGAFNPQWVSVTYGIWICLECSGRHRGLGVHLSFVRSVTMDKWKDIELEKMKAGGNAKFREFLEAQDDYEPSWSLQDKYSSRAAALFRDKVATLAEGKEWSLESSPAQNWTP
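system = rat Arfgap1 catalytic domain, aa 1-136 | technique = FP, GDP Alexa 633 tracer displaced from anti-GDP antibody, 620/688 nm | compound = one concentration, 16.5 µM, DMSO 1.26% | medium = HEPES-based buffer, pH 7.5 | timing = compound-enzyme preincubation 20 min, reaction 120 min, detection 60 min, 25 °C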
MsrA act – bovine MsrA enzyme activators, primary screen, biochemical, absorbance, HTS; purified bovine MsrA, absorbance read-out; activation, % at 10.6 µM; 360,000 compounds, 0.3% hits; in the data active = activation above about 7.5%;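 also: 0% = vehicle and 100% = reference activator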
ASAP1 inh confirm – ASAP1 GAP activity inhibitors, confirmation, biochemical, fluorescence polarization, human, triplicate; shares compounds with ASAP1 inh; ASAP1-stimulated Arf1 GTPase, GDP fluorescence polarization; inhibition, % at 16.5 µM; 620 compounds, 37% hits; AID 624431, 2012;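 active = mean inhibition over triplicates exceeds the hit threshold derived for the earlier primary screening run, cut at about 25% in these data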
ARFGAP1 confirm – ARFGAP1 inhibitor hit confirmation, biochemical, fluorescence polarization, triplicate; shares compounds with ARFGAP1 inh; AID 651608, 2012; ARFGAP1-stimulated ARF1 GTP hydrolysis, GDP tracer FP; 890 compounds, 30% hits; inhibition, % at 16.5 µM;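 active = average inhibition over triplicates above the hit cutoff set in the earlier primary screen, cut at about 25% in these data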;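 also: 0% = Arfgap1 plus ARF1-GTP with DMSO and 100% = wells lacking Arfgap1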
* marks the source's active call; other numbers are inactive results; . = no result shown.

SMILES	ASAP1 inh	MsrA inhibitor	ARFGAP1 inh	MsrA act	ASAP1 inh confirm	ARFGAP1 confirm
CC(=O)c1cccc(NC(=O)CSc2ccc(-c3ccc4c(c3)OCO4)nn2)c1	25*	0	-3	-3	54*	.
CCCN1C(=O)/C(=C/c2ccc(C)s2)NC1=S	-1	2	-1	-9	.	.
Cc1cc(=O)oc2c(C)c(OCC(=O)NC3CC(C)(C)NC(C)(C)C3)ccc12	8	1	-1	-2	.	.
CCC(/C=C1\Sc2ccc(OC)cc2N1CCO)=C\c1sc2ccc(OC)cc2[n+]1CCO	32*	0	42*	-4	35*	25*
COc1ccc(OC)c(C=NNC(=O)NN=Cc2cc(OC)ccc2OC)c1	42*	1	57*	-2	96*	92*
O=C(CSc1ccc(-c2ccc3c(c2)OCO3)nn1)Nc1nccs1	132*	-1	46*	-4	75*	135*
Cc1cc2cc(CNC(=O)Nc3ccc(Cl)c(Cl)c3)ccc2n1C	42*	0	74*	0	14	8
COc1ccccc1C(=O)O/N=C1/CCCc2c1ccc(OC)c2[N+](=O)[O-]	-15	-1	-10	-6	.	.
N#Cc1c(NC(=O)c2ccc(Br)o2)n(-c2ccccc2)c2nc3ccccc3nc12	42*	0	27*	-5	20	-1
CCCCN(CC)CCCNC(=O)c1cc2c(=O)[nH]c3ccccc3c2s1	1	1	11	-2	.	.
O=c1c(C(c2ccccc2)c2c(O)sc3ccccc3c2=O)c(O)sc2ccccc12	0	-1	1	-3	.	.
Cc1ccc(Cc2c(-c3ccc(F)cc3)nc3ccc(Cl)cn23)cc1	-10	0	-11	-2	.	.
COc1cc(CN2CCNC(=O)C2CC(=O)N(C)CCCN2CCOCC2)cc(OC)c1 (configuration not stated)	7	1	0	-2	.	.
Cc1ccc(S(=O)(=O)N2CCN(C(=O)N3CCOCC3)C2C(C)C)cc1 (configuration not stated)	-7	2	1	-2	.	.
COC(=O)c1c(C)nc2ccccc2c1C(=O)O	-3	0	0	-11	.	.
Cc1ccc(NC(=S)N(CCN2CCCCC2)Cc2ccco2)cc1Cl	-12	1	-1	-1	.	.
CSc1ccccc1C(=O)N(CC1CCCO1)c1c(N)n(Cc2ccccc2)c(=O)[nH]c1=O (configuration not stated)	6	0	6	-7	.	.
Cc1ccc2nc(SCC(=O)N3CCC(Cc4ccccc4)CC3)nc(=O)n2c1	26*	2	59*	-3	41*	68*
CC1N(O)C(c2ccc(Cl)cc2Cl)N(O)C1(C)C (configuration not stated)	25*	0	5	0	5	.
CC(C)C[C@@H](CN1CCC[C@@H]1CN1C(=S)NC[C@@H]1Cc1ccc(O)cc1)N1C[C@H](Cc2ccc(O)cc2)N(CC2CCCCC2)C1=S	11	0	9	-3	.	.
COCCNC(=O)C1=NOC(Cn2cc(C#N)c(=O)n(C)c2=O)C1 (configuration not stated)	-7	0	1	-10	.	.
C=CCNc1nc(Nc2ccc(OC)c(OC)c2)c2sc(-c3ccccc3)cc2n1	7	1	3	-3	.	.
CC(=O)Nc1ccc(NC(=O)CSc2ccc(-c3ccc(-n4ccnc4)cc3)nn2)cc1	66*	-1	25*	0	71*	72*
CCc1cccc2c(C(=O)CN3C(=O)NC(C)(c4cccc5ccccc45)C3=O)c[nH]c12 (configuration not stated)	32*	0	14	-3	28*	.
CC1(CCc2ccccc2)NC(=O)NC1=O (configuration not stated)	1	0	-6	-3	.	.
SMILES	ASAP1 inh	MsrA inhibitor	ARFGAP1 inh	MsrA act	ASAP1 inh confirm	ARFGAP1 confirm
CN(C)S(=O)(=O)c1cccc(NC(=O)CSc2cccc3cccnc23)c1	6	0	14	-1	.	.
COc1ccc(C(C(=O)NCc2ccc(F)cc2)N(C(=O)c2csnn2)C2CC2)cc1 (configuration not stated)	5	0	15	-3	.	.
O=C1N=C(N2CCOCC2)S/C1=C/c1ccc(-c2ccc(F)cc2)o1	33*	-1	30*	-4	58*	49*
CCCCOc1cccc2c(=O)n(CC(=O)Nc3ccc4c(c3)OCCO4)ccc12	35*	-1	25*	-6	34*	38*
CCCOc1ccc(/C=N/NC(=O)C(=O)Nc2ccccn2)cc1	-4	1	3	-2	.	.
CCCCCCCN(c1ccccc1)[C@@H]1C[C@H]2CCCC(=O)N3CC[C@@H](C1)[C@@H]23	-2	-1	-11	-1	.	.
CCN(CC)CCOC(=O)c1ccc(N/C=C(/C#N)c2nc(-c3ccc(OC)cc3)cs2)cc1	48*	0	28*	1	51*	55*
CCN(CC)CCOC(=O)c1ccc(N/C=C(/C#N)c2nc(-c3cc4ccccc4oc3=O)cs2)cc1	72*	3	84*	-3	99*	134*
CCC1CN(C(=O)N2CCC(C(=O)NCc3ccco3)CC2)c2cc(C)ccc2O1 (configuration not stated)	-2	0	5	-1	.	.
CC1CCCC(C)N1C(=O)COC(=O)CCC(=O)c1ccc(F)cc1 (configuration not stated)	29*	-1	-4	-4	2	.
Fc1ccc(CSc2nnc(-c3ccccn3)o2)cc1	0	1	0	-3	.	.
COc1cccc(NC(=O)Cn2nnc(C(=O)Nc3cc(Cl)ccc3OC)c2N)c1	77*	-1	138*	-3	109*	199*
COc1ccc(C(=O)Nc2nnc(SCC(=O)Nc3ccc(NC(C)=O)cc3)s2)c(OC)c1	39*	0	52*	0	82*	122*
Cc1ccc(C(=O)OC(C)C(=O)Nc2ccc(S(N)(=O)=O)cc2)cc1S(=O)(=O)N1CCOCC1 (configuration not stated)	-15	0	-3	-1	.	.
Cc1ccc(-c2ccc(/C=C3\SC(N4CCOCC4)=NC3=O)o2)cc1	49*	2	37*	-3	116*	87*
Cc1ccccc1Nc1nc(N)[nH]c(=O)c1N=O	13	2	9	-4	.	.

High-throughput results deposited in PubChem BioAssay by The Scripps Research Institute Molecular Screening Center.
